# Columns and labels:
# [1] = test system: human lymphoblasts (CRL-8155); experiment: Mammalian cell growth inhibition; type: cell-based; details: CRL-8155 cell line
# Hep G2 cell line = experiment: Cytotoxicity on Hep G2 cell line; type: cell-based
# [2] = test system: T. brucei brucei strain BF427; experiment: T. brucei growth inhibition; type: cell-based; details: for improvement in potency compared to compound 1: T. brucei EC50 vs compound 1
# CYP3A4 = CYP3A4 (Homo sapiens, UniProt P08684); experiment: CYP3A4 inhibition; type: in vitro ADME
# [3] = test system: T. brucei rhodesiense STIB900; experiment: Mouse efficacy model of acute T. brucei infection; type: in vivo; details: five mice, T. brucei rhodesiense STIB900, 50 mg/kg oral gavage b.i.d. days 2-5
# Procedure, shortened: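 Mice were infected with T. brucei rhodesiense STIB900 on day 0 and placed in groups of five. Test compound was given at 50 mg/kg by oral gavage twice daily on days 2–5, with a vehicle-treated group. Cure meant no detectable parasitemia […] through 60 days postinfection.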
# [4] = Metabolic stability in pooled mouse liver microsomes; type: in vitro ADME; details: microsome T1/2, mouse microsomes
# Procedure, shortened: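 Half-life of test compound measured in mouse liver microsomes. Testosterone and dextromethorphan HBr were run alongside as controls and had to fall within acceptable ranges.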
# Sequence of CYP3A4 (P08684 whole entry, species assumed): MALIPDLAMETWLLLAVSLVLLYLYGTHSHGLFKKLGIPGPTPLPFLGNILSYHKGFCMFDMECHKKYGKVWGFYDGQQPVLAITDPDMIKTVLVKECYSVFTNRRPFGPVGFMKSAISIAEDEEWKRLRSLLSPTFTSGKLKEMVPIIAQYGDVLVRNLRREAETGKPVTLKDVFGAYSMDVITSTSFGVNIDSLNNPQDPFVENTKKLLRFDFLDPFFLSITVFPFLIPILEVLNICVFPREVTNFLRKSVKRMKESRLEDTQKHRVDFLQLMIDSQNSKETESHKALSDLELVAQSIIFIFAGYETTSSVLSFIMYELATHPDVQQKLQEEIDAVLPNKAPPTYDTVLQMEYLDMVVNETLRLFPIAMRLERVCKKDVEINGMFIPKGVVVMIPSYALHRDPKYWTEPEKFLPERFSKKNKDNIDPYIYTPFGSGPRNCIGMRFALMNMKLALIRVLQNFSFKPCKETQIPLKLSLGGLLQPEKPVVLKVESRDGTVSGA
compound,measurement,setting,value
COc1ccc(N2C(=O)CN(Cc3ccccc3)C2=S)cc1Cl [Compound 1],cytotoxicity on CRL-8155,[1],no detected cytotoxicity
same,cytotoxicity on Hep G2,Hep G2 cell line,no detected cytotoxicity
COc1ccc(N2C(=O)CN(Cc3ccccc3)C2=S)cc1N(C)C [Compound 37],drop in activity compared to 36,[2]; T. brucei EC50 vs compound 36,30 fold
COc1ccc(N2C(=O)CN(Cc3cccc(F)c3)C2=S)cc1Cl [Compound 40],decrease in potency compared to 39,[2]; T. brucei EC50 vs compound 39,18 fold
"CN(C)c1ccc(N2C(=O)CN(Cc3ccc(F)cc3)C2=S)cc1Cl [Compound 68, 1-(4-fluorobenzyl)-3-(4-dimethylamino-3-chlorophenyl)-2-thiohydantoin]",improvement in potency compared to compound 1,[2],> 100 fold
same,IC50,CYP3A4,12.8 µM
same,cures (absence of detectable parasitemia for 60 days postinfection),[3],5/5
"COc1cc(N2C(=O)CN(Cc3ccc(F)cc3Cl)C2=S)ccc1N(C)C [Compound 76, 1-(2-chloro-4-fluorobenzyl)-3-(4-dimethylamino-3-methoxyphenyl)-2-thiohydantoin]",improvement in potency compared to compound 1,[2],> 100 fold
same,cures (absence of detectable parasitemia for 60 days postinfection),[3],5/5
C[C@]12CC[C@H]3[C@@H](CCC4=CC(=O)CC[C@@]43C)[C@@H]1CC[C@@H]2O [Testosterone],half-life at 1.5 µM,[4],3.97 min
COc1ccc2c(c1)[C@]13CCCC[C@@H]1[C@H](C2)N(C)CC3 [dextromethorphan HBr],half-life at 1.5 µM,[4],9.51 min

# — publication PMC5554913 (ACS Medicinal Chemistry Letters, 2017)
